KCNQ1 pot: potentiators or activators of human KCNQ1 potassium channel; P51787; CHO-K1 KCNQ1, thallium flux FluxOR fluorescence; stronger effect = higher value; B-score at 10 µM; 310,000 compounds, 0.35% hits; AID 2648;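 active = fluorescence ratio B-score, a plate-corrected score, at least three library SD, with initial intensity B-score within 5 SD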
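System: CHO-K1 cells stably expressing KCNQ1 / Medium: assay buffer for compound exposure, DMSO matched across wells / Reagent: thallium- and potassium-containing depolarizing buffer / Compound: one concentration, matched DMSO / Incubation: 20 min compound pretreatment at room temperature / Measured by: kinetic FluxOR fluorescence, 10 s baseline plus 110 s post-stimulus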
hERG rescue: compounds protecting human hERG from proarrhythmic drug block; 310,000 compounds, 0.51% hits; activation (rescue from dofetilide block), less the hit threshold, % at 10 µM; Q12809; CHO-hERG, FluxOR thallium flux, dofetilide IC70 present;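 active = activation above the mean of controls blocked by dofetilide plus 5 SD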;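 note: thallium influx through hERG after potassium depolarization seen as dye fluorescence rise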
KCNK3 inh: human KCNK3 channel inhibition, primary screen; O14649; CHO-KCNK3 thallium flux, FluxOR fluorescence; stronger effect = lower value; B-score at 10 µM; 340,000 compounds, 0.84% hits;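 active = B-score under library mean minus 4 SD, starting fluorescence ratio at most library mean plus 5 SD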;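 note: more negative B-score means stronger inhibition of thallium flux through KCNK3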
Kir21 inh: inhibitors of mouse Kir2.1 inward-rectifier potassium channel; P35561; HEK293-Kir2.1, FluxOR thallium flux fluorescence; stronger effect = lower value; B-score at 10 µM; 310,000 compounds, 0.85% hits;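 active = fluorescence ratio B-score at or below minus 3 SD of library scores, with starting-brightness B-score within 2 SD, cut at about -4.2 in these data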;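 note: channel flux triggered by added potassium and thallium sulfate stimulus; B-score of peak minus minimum fluorescence over baseline after thallium stimulus; more negative B-score means stronger Kir2.1 block with less thallium influx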
KCNK9 block: human KCNK9 channel inhibition. HEK293 KCNK9, FluxOR thallium flux fluorescence; stronger effect = lower value. B-score at 10 µM. 310,000 compounds, 1.2% hits;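 active = ratio B-score over 3 SD below the library mean, with starting fluorescence within 5 SD of its mean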;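 note: negative B-score means less thallium flux so channel inhibition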
KCNQ1 inh: human KCNQ1 channel inhibition; P51787; CHO-K1 KCNQ1, FluxOR thallium flux fluorescence; stronger effect = higher value; B-score at 10 µM; 310,000 compounds, 1.3% hits; AID 2642;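 active = compounds whose thallium flux B-score, printed positive for inhibition, exceeds three library SD while starting fluorescence stays within three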;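 note: channel opened by potassium depolarization with thallium stimulus after 20 min compound exposure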
* marks the source's active call; other numbers are inactive results; i = inactive; · = not tested or not shown. A selection: hits, their analogues and other compounds. The true share with any hit is near 3.7%.

SMILES	KCNQ1 pot	hERG rescue	KCNK3 inh	Kir21 inh	KCNK9 block	KCNQ1 inh
COc1ccc(C(C(=O)NC2CCCC2)N(Cc2ccco2)C(=O)c2snc(C(N)=O)c2N)cc1OC (stereo unspecified)	i	-15	i	-0.2	i	i
COc1ccccc1C(CCNCc1ccccc1)c1ccc(OC(C)C)cc1 (stereo unspecified)	i	-20	i	-6.3*	i	i
O=C1CN(C(=O)CCCc2c[nH]c3ccccc23)c2ccccc2N1	i	-8	i	-5.7*	i	i
COc1ccc(OC)c2cc3ccccc3cc12	·	·	-12*	·	·	·
COc1ccc(CC(=O)n2nc(-c3ccccc3)nc2NCc2ccco2)cc1	i	-6	i	-0.41	i	i
Cc1ccc(C(=O)NCCSc2c(C)[nH]c3ccccc23)cc1[N+](=O)[O-]	i	-12	i	-1.1	i	i
COc1cc(C)c(NC(=S)Nc2ccc(Cl)c(Cl)c2)cc1OC	i	-18	i	-1.1	i	6*
CC1CCCCN1C(=O)CCC(=O)Nc1nnc(C2CCCCC2)s1 (stereo unspecified)	i	-6	i	-1.2	-6.9*	i
COc1cc(NC(=O)c2cc(-c3cccnc3)nc3ccc(Br)cc23)cc(OC)c1	i	-2	i	-0.09	i	i
c1ccc(CNc2ccccn2)cc1	i	-2	i	-0.25	i	i
Cc1c(N=Nc2c(-c3ccc([N+](=O)[O-])cc3)[nH]n(C(N)=S)c2=O)cccc1[N+](=O)[O-]	·	·	i	·	·	·
CCCCN1C2=C(C(=O)CCC2)C(c2ccc(Cl)c(Cl)c2)C2=C1c1ccccc1C2=O (stereo unspecified)	i	-9	-9.9*	-1.1	i	i
CCOC(=O)c1c(C)nc2ccccc2c1-c1ccccc1	i	-13	i	-5.9*	i	i
CC(C)OC(=O)c1ccccc1C(=O)c1ccc(N)c([N+](=O)[O-])c1	i	-7	i	-5.3*	i	i
Cc1ccc(Nc2cc(C)c3ccc(O)cc3n2)cc1C	i	-29	i	-5.1*	i	i
Cc1sc2nc(C(C)C)nc(SCC(=O)NCc3ccco3)c2c1C	12*	8.7*	i	-2.9	i	i
O=C(COC(=O)c1cc(-c2cccs2)nn1-c1ccccc1)Nc1cccc([N+](=O)[O-])c1	i	-8	i	-0.61	-6.8*	i
Cc1ccc(-c2nc3ccccc3c(=O)o2)cc1	i	-11	i	0.71	i	i
CSc1ccc(-c2cccc([N+](=O)[O-])c2)nn1	i	-22	i	0.36	i	i
Cc1ccccc1CSc1nc2ccccc2c(=O)n1C	·	·	i	·	·	·
CCOC(=O)CSc1nc(N)c(C#N)c(-c2cccs2)c1C#N	i	-2	i	1.4	i	i
CCOc1cc(NC(=S)N2CCC(C(N)=O)CC2)c(C(=O)OC)cc1OCC	i	11*	i	0.2	i	i
O=C(c1ccccc1)c1ccc2nc(N3CCN(C(=O)c4ccco4)CC3)c3nncn3c2c1	i	-5	i	0.2	i	i
CC(C)c1ccc2c(c1)C(c1cccs1)=NNC(c1ccncc1)=N2	i	-5	i	-0.06	-7.4*	i
N#C/C(=C/C1=C(N2CCOCC2)C(=C/c2ccc(Cl)cc2)/CC1)C(=O)Nc1ccccc1F	·	·	i	·	·	·
SMILES	KCNQ1 pot	hERG rescue	KCNK3 inh	Kir21 inh	KCNK9 block	KCNQ1 inh
CN1CCN(C(c2cccc(Cl)c2)c2ccccc2Cl)CC1 (stereo unspecified)	i	-16	i	-4.4*	i	i
Cc1ccc(-c2nnc(CSc3nnc(COc4ccccc4)n3-c3ccc(C)cc3)o2)cc1	i	-21	i	0.63	i	6*
C=CCn1c(=N)n(CC(O)COc2ccccc2OC)c2ccccc21 (stereo unspecified)	i	-11	i	0.02	i	i
N#Cc1ccc(CN2CCN(C(=O)CCNS(=O)(=O)c3ccc(F)c(Cl)c3)CC2)cc1	·	·	i	·	·	·
CCOC(=O)c1nn(-c2ccccc2C)c(=O)cc1OCC(=O)N1CCN(c2ccccc2)CC1	i	-6	i	0.56	i	i
O=C(NCc1ccncc1)C(=O)N/N=C/c1ccc(OCc2ccccc2)cc1	i	-9	i	1.1	i	i
COc1cc2cc(CCCO)oc(=O)c2cc1OC	·	·	i	·	·	·
N=C(c1cccc([N+](=O)[O-])c1)N1CCCCC1	i	-2	i	2.2	i	i
CCCS(=O)(=O)N1CCN(Cc2ccc3c(c2)c2ccccc2n3CC)CC1	i	-9	i	-5.9*	i	i
COc1ccccc1NC(=O)Nc1nc(CC(=O)NCc2ccccn2)cs1	i	-11	i	1	i	i
OCCN1CCN(CCCN2c3ccccc3Sc3ccc(C(F)(F)F)cc32)CC1	i	-22	i	-7.1*	i	i
C=CCC(O)(CC=C)CNC(=O)C1CCC(=O)N(CCCc2ccccc2)C1 (stereo unspecified)	i	6.7*	i	-0.22	i	i
CCCN1CC=C2C(C#N)=C(N)C(C#N)(C#N)C(c3cccc(OC)c3OC)C2C1 (stereo unspecified)	i	-18	i	-4.7	i	8*
CC(C)NC(=O)c1ccc(CN2CCC(Cc3ccccc3)CC2)cc1	i	-4	i	-0.22	i	i
CN1C(=O)C2(Nc3ccccc3-c3nc4ccccc4n32)c2ccccc21 (stereo unspecified)	i	-5	i	-0.25	i	i
CCOc1ccc(CCNC(=O)c2ccc(CS(=O)Cc3ccc(Cl)cc3)o2)cc1 (stereo unspecified)	i	-9	i	0.35	i	i
CCc1cccc(C)c1NC(=S)N(CCN(C)C)C(C)c1ccco1 (stereo unspecified)	i	-7	i	1.2	i	i
Cc1ccccc1C(=O)O[C@H]1[C@H](Cc2ccccc2)NS(=O)(=O)[C@H]2CC3C=C[C@]12O3	·	·	i	·	·	·
O=C(Cc1ccccc1)NC1CCN(S(=O)(=O)c2ccc(C(=O)O)cc2)CC1	i	6.1*	i	0.12	i	i
CCCc1cc(C(=O)OCC(=O)N2CCN(c3ccc(OC)cc3)CC2)sc1C	·	·	i	·	·	·
Cc1cc2nc(C(C)(C)C)cc(N)n2n1	i	-10	i	-0.81	i	i
Cc1ccc(N=Cc2c(O)n(-c3cc(Cl)ccc3N3CCOCC3)c(=O)c3ccccc23)cc1C	i	-9	i	-0.53	i	10*

Compound activity from PubChem BioAssay.
